Assay results from ChEMBL document CHEMBL2169846, “Design and synthesis of Pictet-Spengler condensation products that exhibit oncogenic-RAS synthetic lethality and induce non-apoptotic cell death” (Bioorg Med Chem Lett, 2012).
Calls of active or inactive are those of the source. No cut-off for these calls is given here.

Assays:
[1] = Cytotoxicity against human BJeLR cells expressing RAS G12V mutant after 48 hrs by alamar blue assay; type: functional, cell-based; settings: for CC50: read-out: LC50 (the source's name)
[2] = Cytotoxicity against human BJeH cells expressing wild type RAS after 48 hrs by alamar blue assay; type: functional, cell-based; settings: for CC50: read-out: LC50 (the source's name)
U2OS [3] = assay: Cytotoxicity against human U2OS cells at 20 ug/mL after 48 hrs by alamar blue assay; type: functional, cell-based
HT-1080 [4] = assay: Cytotoxicity against human HT1080 cells at 20 ug/mL after 48 hrs by alamar blue assay; type: functional, cell-based
Outline: (§1)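 Each cell line exposed for 48 h to a 2-fold, 12-point dilution series beginning at 20 µg/mL. Viability by Alamar blue; LC50 derived from the curves.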

BJeLR = assay: Cytotoxicity against human BJeLR cells expressing RAS G12V mutant at 20 ug/mL after 48 hrs by alamar blue assay; type: functional, cell-based
HT1299 = assay: Cytotoxicity against human HT1299 cells at 20 ug/mL after 48 hrs by alamar blue assay; type: functional, cell-based; outline: as §1
[5] = system: E3 ubiquitin-protein ligase Mdm2 (Homo sapiens), Q00987 [C464A]; assay: Inhibition of Mdm2 C464A mutant at 20 ug/mL after 2 hrs by cell-based luciferase assay
Sequence of E3 ubiquitin-protein ligase Mdm2 (Homo sapiens), Q00987 [C464A] (Q00987 whole entry C464A): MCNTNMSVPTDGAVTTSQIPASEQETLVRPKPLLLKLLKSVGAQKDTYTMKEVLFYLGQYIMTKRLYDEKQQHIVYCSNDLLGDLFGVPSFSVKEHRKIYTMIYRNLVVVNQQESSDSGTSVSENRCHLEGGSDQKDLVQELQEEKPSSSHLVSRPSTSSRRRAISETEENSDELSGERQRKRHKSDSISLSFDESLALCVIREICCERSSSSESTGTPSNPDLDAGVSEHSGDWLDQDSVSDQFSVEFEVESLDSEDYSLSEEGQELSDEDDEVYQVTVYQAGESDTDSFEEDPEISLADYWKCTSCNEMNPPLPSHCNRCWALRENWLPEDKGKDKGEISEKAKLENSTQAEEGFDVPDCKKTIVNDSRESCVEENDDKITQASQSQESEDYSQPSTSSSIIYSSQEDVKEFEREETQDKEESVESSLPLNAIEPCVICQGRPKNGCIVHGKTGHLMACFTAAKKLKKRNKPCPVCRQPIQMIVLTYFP

[6] = biological target: E3 ubiquitin-protein ligase Mdm2 (Homo sapiens) (UniProt Q00987); assay: Inhibition of wild type Mdm2 at 20 ug/mL after 2 hrs by cell-based luciferase assay
Sequence of E3 ubiquitin-protein ligase Mdm2 (Homo sapiens) (Q00987 whole entry, looked up): as the sequence (Q00987 whole entry C464A) above, with A464C counted along it

RKO [7] = assay: Cytotoxicity against human RKO cells at 20 ug/mL after 48 hrs by alamar blue assay; type: functional, cell-based; outline: as §1
MCF7 [8] = assay: Cytotoxicity against human MCF7 cells at 20 ug/mL after 48 hrs by alamar blue assay; type: functional, cell-based; outline: as §1
BJeH = assay: Cytotoxicity against human BJeH cells expressing wild type RAS at 20 ug/mL after 48 hrs by alamar blue assay; type: functional, cell-based
U2OS [9] = assay: Cytotoxicity against human U2OS cells after 48 hrs by alamar blue assay; type: functional; settings: read-out: LC50 (the source's name)
MCF7 [10] = assay: Cytotoxicity against human MCF7 cells after 48 hrs by alamar blue assay; type: functional; settings: MCF7, 48 h, read-out: LC50 (the source's name)
HT-1080 [11] = assay: Cytotoxicity against human HT1080 cells after 48 hrs by alamar blue assay; type: functional; settings: HT-1080, 48 h, read-out: LC50 (the source's name)
RKO [12] = assay: Cytotoxicity against human RKO cells after 48 hrs by alamar blue assay; type: functional; settings: read-out: LC50 (the source's name)
[13] = Cytotoxicity against human HT1299 cells after 48 hrs by alamar blue assay; type: functional; settings: HT1299, 48 h, read-out: LC50 (the source's name)

SMILES	EC50 [1] [µM]	EC50 [2] [µM]	Activity (U2OS [3])	Activity (HT-1080 [4])	Activity (BJeLR)	Activity (HT1299)	inhibition [5]	inhibition [6]	Activity (RKO [7])	Activity (MCF7 [8])	Activity (BJeH)	CC50 [1] [µM]	CC50 (U2OS [9]) [µM]	CC50 (MCF7 [10]) [µM]	CC50 (HT-1080 [11]) [µM]	CC50 (RKO [12]) [µM]	CC50 [2] [µM]	CC50 [13] [µM]
COc1ccc(N(C(=O)CCl)C(C(=O)NCCc2ccccc2)c2cccs2)cc1Cl (stereo not drawn)	0.025	0.58	–	–	–	–	–	–	–	–	–	–	–	–	–	–	–	–
CCOC(=O)C1c2[nH]c3ccccc3c2CCN1Cc1ccccc1 (stereo not drawn)	–	–	inactive	inactive	inactive	inactive	inactive	inactive	inactive	inactive	inactive	–	–	–	–	–	–	–
COC(OC)C1NCCc2c1[nH]c1ccccc21 (stereo not drawn)	–	–	inactive	inactive	–	inactive	inactive	inactive	inactive	inactive	inactive	81.3	–	–	–	–	–	–
CCCN1C(=O)C(CCC2NCCc3c2[nH]c2ccccc32)C(=O)N(CCC)C1=O (stereo not drawn)	–	–	inactive	inactive	inactive	inactive	inactive	inactive	inactive	inactive	inactive	–	–	–	–	–	–	–
COC(OC)C1c2[nH]c3ccccc3c2CCN1Cc1ccccc1 (stereo not drawn)	–	–	–	–	inactive	inactive	inactive	inactive	–	–	inactive	–	59.5	59.5	59.5	59.5	–	–
CCOC(=O)C1NCCc2c1[nH]c1ccccc21 (stereo not drawn)	–	–	–	–	–	inactive	inactive	inactive	inactive	inactive	–	71.7	81.9	–	81.9	–	71.7	–
CCOC(=O)C1c2[nH]c3ccccc3c2CCN1C(=O)OCc1ccccc1 (stereo not drawn)	–	–	–	–	–	–	inactive	inactive	–	–	–	12.9	12.9	–	–	14.8	52.9	52.9
CC(CC1C(=O)N(C)C(=O)N(C)C1=O)C1NCCc2c1n(C(=O)OC(C)(C)C)c1ccccc21 (stereo not drawn)	–	–	inactive	inactive	–	inactive	inactive	inactive	inactive	inactive	inactive	42.7	–	–	–	–	–	–
CCOC(=O)C(C)C1c2[nH]c3ccccc3c2CCN1C(=O)OC(C)(C)C (stereo not drawn)	–	–	–	–	inactive	–	inactive	inactive	–	–	inactive	–	53.7	23.6	53.7	27.9	–	53.7
COC(=O)N1CCc2c(n(C(=O)OC(C)(C)C)c3ccccc23)C1C(OC)OC (stereo not drawn)	–	–	–	inactive	inactive	inactive	inactive	inactive	inactive	inactive	inactive	–	48.7	–	–	–	–	–
COC(OC)c1nccc2c1[nH]c1ccccc12	–	–	inactive	inactive	–	inactive	inactive	inactive	inactive	inactive	–	7.8	–	–	–	–	82.6	–
CN1C(=O)C(CCC2NCCc3c2[nH]c2ccccc32)C(=O)N(C)C1=O (stereo not drawn)	–	–	inactive	inactive	inactive	inactive	inactive	inactive	inactive	inactive	inactive	–	–	–	–	–	–	–
CCOC(=O)C(C)C1c2c(c3ccccc3n2C(=O)OC(C)(C)C)CCN1C(=O)OC(C)(C)C (stereo not drawn)	–	–	–	–	inactive	–	inactive	inactive	–	–	inactive	–	14.1	9.5	25.2	9.9	–	42.3
